# Fewer inactive variants are shown than the library holds.
# B1: tRNA (parent)
# chain: GUUCCGUUGGCGUAAUGGUAACGCGUCUCCCUCCUAAGGAGAAGACUGCGGGUUCGAGUCCCGUACGGAACG
# Variants of: B1
# Assay: yeast fitness relative to wild type (ratio to wild type); higher = fitter; tRNA-Arg(CCU), competitive growth, 37 C, YPD
# Summary of the method: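 Amplicons of the tRNA-Arg(CCU) gene were sequenced, 100-nucleotide paired-end, from the start population and from each end population of a pooled yeast competition. The competition, in six parallel replicates, lasted 24 hours in YPD at 37°C. Fitness relative to wild type was calculated from changes in genotype frequencies. Genotypes had to have ≥ 100 starting reads, and estimates < 0.5 were set to 0.5.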
row,Variant,yeast fitness
1,G6C U16A C30A A69U,≤ 0.5
2,G6C U16A G23C U64A,≤ 0.5
3,G6C U16C,0.803
4,G6C U16G,0.68
5,G6C U16G C27U C60G,0.582
6,G6C U16G C62U,0.532
7,G6C U16G U35A G51C,≤ 0.5
8,G6C U19A,0.78
9,G6C U19A A20U C22G U28C C34A G52A,≤ 0.5
10,G6C U19A G38C C55A,≤ 0.5
11,G6C U26A,0.641
12,G6C U26C,0.959
13,G6C U26C A37U A43U,≤ 0.5
14,G6C U26C G68A,0.537
15,G6C U26C U64A,≤ 0.5
16,G6C U26G,0.721
17,G6C U28C C46U A69G,≤ 0.5
18,G6C U32A A37U,0.583
19,G6C U32C,0.994
20,G6C U35A,0.876
21,G6C U35A G44C C60A,≤ 0.5

row,Variant,yeast fitness
1,G6C U47A G51C,0.525
2,G6C U47A G51C A65G,0.644
3,G6C U47C,1.01
4,G6C U47G,0.588
5,G6C U53A C61U,≤ 0.5
6,G6C U53C C62U,0.589
7,G6C U53C C62U C66U,≤ 0.5
8,G6C U53G,0.519
9,G6C U54C,0.898
10,G6C U54C C66A,0.6
11,G6C U54G,0.587
12,G6C U59C,0.656
13,G6C U64C,0.87
14,G6C U64G,0.63
15,G6U A21G A70G,0.562
16,G6U A65C,0.799
17,G6U C11A U13A G52A C61U A69C,0.527
18,G6U C27G,0.545
19,G6U C33U,0.562
20,G6U C34U,0.573
21,G6U C34U C61U,≤ 0.5

row,Variant,yeast fitness
1,G6U G44C G56C,≤ 0.5
2,G6U U7C A70C,≤ 0.5
3,G6U U8C,0.769
4,G6U U32C,0.766
5,U7A,0.826
6,U7A A14C A20G,≤ 0.5
7,U7A A14C A42G A57U,≤ 0.5
8,U7A A14C C27U A45U G67A,≤ 0.5
9,U7A A14C G25A C30G C61U,≤ 0.5
10,U7A A14G A15C A36G A40U C46A G52C A70U,0.649
11,U7A A14G A21C U47A G48A,≤ 0.5
12,U7A A14G C31U A43C C46U G63C C66U,≤ 0.5
13,U7A A14U C22U C27A C33U A45C U53C A69C,0.632
14,U7A A14U C31G,≤ 0.5
15,U7A A14U G68A,≤ 0.5
16,U7A A15C A57G,≤ 0.5
17,U7A A15C C55G,≤ 0.5
18,U7A A15C G23C C27U G56A C61A,0.602
19,U7A A15G G23A C27A U28C C29G C61A,≤ 0.5
20,U7A A15U A40G G68C,0.514
21,U7A A15U U53C,≤ 0.5

row,Variant,yeast fitness
1,U7A A20C,0.733
2,U7A A20C G50A,≤ 0.5
3,U7A A20C G67C,≤ 0.5
4,U7A A20C G68C,0.539
5,U7A A20C U28C G58C,0.647
6,U7A A20C U59A A65C,0.662
7,U7A A20G,0.713
8,U7A A20G A43C A57U,≤ 0.5
9,U7A A20G C22A A40G G41C,≤ 0.5
10,U7A A20G C31A,≤ 0.5
11,U7A A20G C31U A57C A65U,≤ 0.5
12,U7A A20G C46G,0.507
13,U7A A20G C49G G67A,≤ 0.5
14,U7A A20G C61A,0.616
15,U7A A20G G23A A40G U47C A70C,≤ 0.5
16,U7A A20G G23A C24U U35A C60A A69C,0.548
17,U7A A20G G23A U26G,0.548
18,U7A A20G G23A U26G A69C,≤ 0.5
19,U7A A20G G23A U26G G50U,≤ 0.5
20,U7A A20G G23A U26G G67A,≤ 0.5
